Experimental data published in ChEMBL document CHEMBL1926614, “Substituted thiazoles V. synthesis and antitumor activity of novel thiazolo[2,3-b]quinazoline and pyrido[4,3-d]thiazolo[3,2-a]pyrimidine analogues” (2012).

Assays:
Format in all cases: functional
UACC-257 = test: Growth inhibition of human UACC257 cells at 10 uM after 48 hrs by coulter counting; details: UACC-257, 48 h, read-out: GI
Method in brief: (§1)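 Single-dose screen in the NCI 60 human tumor cell line panel (nine subpanels). Compounds dissolved in DMSO and diluted in phosphate buffered saline, keeping final DMSO below 1%. Added in duplicate wells to cells at 6 × 10⁴ cells/ml. Controls held PBS and DMSO at matching dilutions. Incubated at 37 °C, humidified, 5% CO₂. Reported as percent growth of treated cells.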

UACC-62 = test: Growth inhibition of human UACC62 cells at 10 uM after 48 hrs by coulter counting; details: UACC-62, 48 h, read-out: GI; method in brief: as §1
SF-539 = test: Growth inhibition of human SF539 cells at 10 uM after 48 hrs by coulter counting; details: SF-539, 48 h, read-out: GI
Method in brief: (§2)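 Single-dose primary screen across the full NCI 60-cell-line panel. Stocks were made in DMSO and diluted in PBS to a final DMSO below 1%. Cultures at 6 × 10⁴ cells/ml were run in duplicate wells alongside PBS/DMSO vehicle controls at 37 °C in humidified 5% CO₂. Data were expressed as percent growth of treated cells.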

CCRF-CEM = test: Growth inhibition of human CCRF-CEM cells at 10 uM after 48 hrs by coulter counting; details: read-out: GI; method in brief: as §2
HL-60(TB) = test: Growth inhibition of human HL-60(TB) cells at 10 uM after 48 hrs by coulter counting; details: HL-60, 48 h, read-out: GI
Method in brief: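 Test compound was dissolved in DMSO and diluted in phosphate-buffered saline to a final DMSO level below 1%. Dilutions were plated in duplicate with cell culture at 6 × 10⁴ cells/ml. Vehicle controls held PBS and DMSO at matching dilutions. Incubation was at 37 °C, humidified, under 5% CO₂. Data were reported as percent growth of treated cells.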

K562 = test: Growth inhibition of human K562 cells at 10 uM after 48 hrs by coulter counting; details: K562, 48 h, read-out: GI; method in brief: as §2
MOLT-4 = test: Growth inhibition of human MOLT4 cells at 10 uM after 48 hrs by coulter counting; details: MOLT-4, 48 h, read-out: GI; method in brief: as §2
RPMI-8226 = test: Growth inhibition of human RPMI8226 cells at 10 uM after 48 hrs by coulter counting; details: RPMI-8226, 48 h, read-out: GI; method in brief: as §2
A549 = test: Growth inhibition of human A549 cells at 10 uM after 48 hrs by coulter counting; details: A549, 48 h, read-out: GI; method in brief: as §2
EKVX = test: Growth inhibition of human EKVX cells at 10 uM after 48 hrs by coulter counting; details: read-out: GI; method in brief: as §2
HOP-62 = test: Growth inhibition of human HOP62 cells at 10 uM after 48 hrs by coulter counting; details: HOP-62, 48 h, read-out: GI; method in brief: as §2
NCI-H226 = test: Growth inhibition of human NCI-H226 cells at 10 uM after 48 hrs by coulter counting; details: NCI-H226, 48 h, read-out: GI; method in brief: as §2
NCI-H23 = test: Growth inhibition of human NCI-H23 cells at 10 uM after 48 hrs by coulter counting; details: NCI-H23, 48 h, read-out: GI; method in brief: as §2
[1] = Growth inhibition of human NCI-322M cells at 10 uM after 48 hrs by coulter counting; details: read-out: GI; method in brief: as §2
NCI-H460 = test: Growth inhibition of human NCI-H460 cells at 10 uM after 48 hrs by coulter counting; details: NCI-H460, 48 h, read-out: GI; method in brief: as §2
NCI-H522 = test: Growth inhibition of human NCI-H522 cells at 10 uM after 48 hrs by coulter counting; details: NCI-H522, 48 h, read-out: GI; method in brief: as §2
HCT-116 = test: Growth inhibition of human HCT116 cells at 10 uM after 48 hrs by coulter counting; details: HCT-116, 48 h, read-out: GI; method in brief: as §2
HCC 2998 = test: Growth inhibition of human HCC2998 cells at 10 uM after 48 hrs by coulter counting; details: HCC 2998, 48 h, read-out: GI; method in brief: as §2
HT-29 = test: Growth inhibition of human HT-29 cells at 10 uM after 48 hrs by coulter counting; details: HT-29, 48 h, read-out: GI; method in brief: as §2
KM12 = test: Growth inhibition of human KM12 cells at 10 uM after 48 hrs by coulter counting; details: KM12, 48 h, read-out: GI; method in brief: as §2
SF-268 = test: Growth inhibition of human SF268 cells at 10 uM after 48 hrs by coulter counting; details: SF-268, 48 h, read-out: GI; method in brief: as §2
SF-295 = test: Growth inhibition of human SF295 cells at 10 uM after 48 hrs by coulter counting; details: SF-295, 48 h, read-out: GI; method in brief: as §2
SNB-19 = test: Growth inhibition of human SNB19 cells at 10 uM after 48 hrs by coulter counting; details: SNB-19, 48 h, read-out: GI; method in brief: as §2
SNB-75 = test: Growth inhibition of human SNB75 cells at 10 uM after 48 hrs by coulter counting; details: SNB-75, 48 h, read-out: GI; method in brief: as §2
U-251 = test: Growth inhibition of human U251 cells at 10 uM after 48 hrs by coulter counting; details: U-251, 48 h, read-out: GI; method in brief: as §1
LOX IMVI = test: Growth inhibition of human LOXIMVI cells at 10 uM after 48 hrs by coulter counting; details: read-out: GI; method in brief: as §2
M14 = test: Growth inhibition of human M14 cells at 10 uM after 48 hrs by coulter counting; details: M14, 48 h, read-out: GI; method in brief: as §2
MDA-MB-435 = test: Growth inhibition of human MDA-MB-435 cells at 10 uM after 48 hrs by coulter counting; details: MDA-MB-435, 48 h, read-out: GI; method in brief: as §2
SK-MEL-2 = test: Growth inhibition of human SK-MEL-2 cells at 10 uM after 48 hrs by coulter counting; details: SK-MEL-2, 48 h, read-out: GI; method in brief: as §2
SK-MEL-28 = test: Growth inhibition of human SK-MEL-28 cells at 10 uM after 48 hrs by coulter counting; details: SK-MEL-28, 48 h, read-out: GI; method in brief: as §2
SK-MEL-5 = test: Growth inhibition of human SK-MEL-5 cells at 10 uM after 48 hrs by coulter counting; details: SK-MEL-5, 48 h, read-out: GI; method in brief: as §2
IGROV-1 = test: Growth inhibition of human IGROV1 cells at 10 uM after 48 hrs by coulter counting; details: IGROV-1, 48 h, read-out: GI; method in brief: as §2
OVCAR-4 = test: Growth inhibition of human OVCAR4 cells at 10 uM after 48 hrs by coulter counting; details: OVCAR-4, 48 h, read-out: GI; method in brief: as §2
NCI/ADR-RES = test: Growth inhibition of human NCI/ADR-RES cells at 10 uM after 48 hrs by coulter counting; details: read-out: GI; method in brief: as §2
A498 = test: Growth inhibition of human A498 cells at 10 uM after 48 hrs by coulter counting; details: A498, 48 h, read-out: GI; method in brief: as §2
ACHN = test: Growth inhibition of human ACHN cells at 10 uM after 48 hrs by coulter counting; details: read-out: GI; method in brief: as §2
CAKI-1 = test: Growth inhibition of human Caki1 cells at 10 uM after 48 hrs by coulter counting; details: CAKI-1, 48 h, read-out: GI; method in brief: as §2
UO-31 = test: Growth inhibition of human UO31 cells at 10 uM after 48 hrs by coulter counting; details: UO-31, 48 h, read-out: GI; method in brief: as §1
DU-145 = test: Growth inhibition of human DU145 cells at 10 uM after 48 hrs by coulter counting; details: DU-145, 48 h, read-out: GI; method in brief: as §2
MCF7 = test: Growth inhibition of human MCF7 cells at 10 uM after 48 hrs by coulter counting; details: MCF7, 48 h, read-out: GI; method in brief: as §2
BT-549 = test: Growth inhibition of human BT549 cells at 10 uM after 48 hrs by coulter counting; details: BT-549, 48 h, read-out: GI; method in brief: as §2
T47D = test: Growth inhibition of human T47D cells at 10 uM after 48 hrs by coulter counting; details: read-out: GI; method in brief: as §1

SMILES: C1=CN2C(=NC3=C(CCC/C3=C\c3ccccc3)C2c2ccccc2)S1 (configuration not stated)
- inhibition of growth at 10 µM (UACC-257): > 10%
- inhibition of growth at 10 µM (UACC-62): > 10%
- inhibition of growth at 10 µM (SF-539): > 10%
- inhibition of growth at 10 µM (CCRF-CEM): > 10%
- inhibition of growth at 10 µM (HL-60(TB)): > 10%
- inhibition of growth at 10 µM (K562): > 10%
- inhibition of growth at 10 µM (MOLT-4): > 10%
- inhibition of growth at 10 µM (RPMI-8226): > 10%
- inhibition of growth at 10 µM (A549): > 10%
- inhibition of growth at 10 µM (EKVX): > 10%
- inhibition of growth at 10 µM (HOP-62): > 10%
- inhibition of growth at 10 µM (NCI-H226): > 10%
- inhibition of growth at 10 µM (NCI-H23): > 10%
- inhibition of growth at 10 µM [1]: > 10%
- inhibition of growth at 10 µM (NCI-H460): > 10%
- inhibition of growth at 10 µM (NCI-H522): > 10%
- inhibition of growth at 10 µM (HCT-116): > 10%
- inhibition of growth at 10 µM (HCC 2998): > 10%
- inhibition of growth at 10 µM (HT-29): > 10%
- inhibition of growth at 10 µM (KM12): > 10%
- inhibition of growth at 10 µM (SF-268): > 10%
- inhibition of growth at 10 µM (SF-295): > 10%
- inhibition of growth at 10 µM (SNB-19): > 10%
- inhibition of growth at 10 µM (SNB-75): > 10%
- inhibition of growth at 10 µM (U-251): > 10%
- inhibition of growth at 10 µM (LOX IMVI): > 10%
- inhibition of growth at 10 µM (M14): > 10%
- inhibition of growth at 10 µM (MDA-MB-435): > 10%
- inhibition of growth at 10 µM (SK-MEL-2): > 10%
- inhibition of growth at 10 µM (SK-MEL-28): > 10%
- inhibition of growth at 10 µM (SK-MEL-5): > 10%
- inhibition of growth at 10 µM (IGROV-1): > 10%
- inhibition of growth at 10 µM (OVCAR-4): > 10%
- inhibition of growth at 10 µM (NCI/ADR-RES): > 10%
- inhibition of growth at 10 µM (A498): > 10%
- inhibition of growth at 10 µM (ACHN): > 10%
- inhibition of growth at 10 µM (CAKI-1): > 10%
- inhibition of growth at 10 µM (UO-31): 21.4%
- inhibition of growth at 10 µM (DU-145): > 10%
- inhibition of growth at 10 µM (MCF7): > 10%
- inhibition of growth at 10 µM (BT-549): > 10%
- inhibition of growth at 10 µM (T47D): > 10%
